Test results reported in ChEMBL document CHEMBL4346709, “Design and Optimization Leading to an Orally Active TTK Protein Kinase Inhibitor with Robust Single Agent Efficacy” (J Med Chem, 2019).
pIC50: −log10 of the molar value. Activity calls are given as the source filed them. The rule behind the calls is not given here.

Columns and labels:
[1] = molecular target: Mitogen-activated protein kinase 9 (Homo sapiens, UniProt P45984); assay: Inhibition of recombinant human full length His-tagged JNK2 expressed in baculovirus expression system by Z'-LYTE assay
[2] = Toxicity in CB17 SCID mouse xenografted with human CAL51 cells assessed as loss of body weight at 30 to 120 mg/kg, po administered every seven days for 16 days and measured up to 31 days; format: organism-based; details: in vivo
In short: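 Female CB17 SCID mice bearing subcutaneous CAL-51 xenografts (2×10^6 cells). Oral dosing once weekly at 30-120 mg/kg, or 30 mg/kg BID once weekly, for 16 days. Body weight loss tracked alongside tumour measurements, against vehicle.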

Mus musculus = assay: Inhibition of mitosis in human CAL51 cells xenografted in CB17 SCID mouse assessed reduction in pHH3 ser10 level at 30 mg/kg, po administered as single dose measured up to 48 hrs by MSD electrochemiluminescent immunoassay; format: functional, organism-based
In short: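 CB17 SCID mice bearing CAL-51 tumours of 300-500 mm3 given compound orally. At preset time points the mice were euthanised and the tumours dissected and snap-frozen in liquid nitrogen. pHH3 Ser10 or cleaved caspase measured by MSD electrochemiluminescent immunoassay kit. Data are mean ± SEM.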

CAL-51 [3] = assay: Antitumor activity against human CAL51 cells xenografted in CB17 SCID mouse assessed as tumor growth inhibition at 60 mg/kg, po administered every seven days for 16 days and measured twice per week up to 31 days by caliper method relative to control; format: functional; details: CAL-51, po, read-out: TGI
In short: (§1)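 Female CB17 SCID mice, 6-8 weeks old, inoculated subcutaneously with 2×10^6 CAL-51 cells. Oral dosing once weekly (QW) at 30-120 mg/kg, or 30 mg/kg BID QW, for 16 days, against vehicle control. Tumour long and short axes measured twice weekly by digital caliper; volume = width² × length/2. Values are TGI; data are mean ± SEM.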

[4] = molecular target: Mitogen-activated protein kinase 10 (Homo sapiens, UniProt P53779); assay: Inhibition of recombinant human full length N-terminal GST-tagged JNK3 expressed in baculovirus expression system by Z'-LYTE assay
CAL-51 [5] = assay: Antitumor activity against human CAL51 cells xenografted in CB17 SCID mouse assessed as tumor growth inhibition at 30 mg/kg, po […] for 16 days and measured twice per week up to 31 days by caliper method relative to control; format: functional; details: CAL-51, po, read-out: TGI; in short: as §1
Homo sapiens = species on record: Homo sapiens; assay: Selectivity ratio of IC50 for recombinant human GST-tagged LRRK2 catalytic domain (970 to 2527 residues) expressed in baculovirus expression system to IC50 for inhibition of Kinase Tracer 236 binding to recombinant human full-length GST-tagged TTk expressed in baculovirus expression system
LRRK2 = LRRK2 (Homo sapiens, UniProt Q5S007); assay: Inhibition of recombinant human GST-tagged LRRK2 catalytic domain (970 to 2527 residues) expressed in baculovirus expression system at 3 uM using LRRKtide as substrate measured after 1 hr by Alexa fluor-647 ADP tracer-based ADAPTA assay relative to control; details: probe LRRKtide
In short: (§2)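 Kinase selectivity panel: single-point assessment at 3 µM, n=1.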

[6] = molecular target: T1, Dual specificity tyrosine-phosphorylation-regulated kinase 3 (Homo sapiens, UniProt O43781); assay: Inhibition of recombinant human full length GST-tagged DYRK3 expressed in baculovirus expression system by Z'-LYTE assay
T1 sequence (O43781 whole entry): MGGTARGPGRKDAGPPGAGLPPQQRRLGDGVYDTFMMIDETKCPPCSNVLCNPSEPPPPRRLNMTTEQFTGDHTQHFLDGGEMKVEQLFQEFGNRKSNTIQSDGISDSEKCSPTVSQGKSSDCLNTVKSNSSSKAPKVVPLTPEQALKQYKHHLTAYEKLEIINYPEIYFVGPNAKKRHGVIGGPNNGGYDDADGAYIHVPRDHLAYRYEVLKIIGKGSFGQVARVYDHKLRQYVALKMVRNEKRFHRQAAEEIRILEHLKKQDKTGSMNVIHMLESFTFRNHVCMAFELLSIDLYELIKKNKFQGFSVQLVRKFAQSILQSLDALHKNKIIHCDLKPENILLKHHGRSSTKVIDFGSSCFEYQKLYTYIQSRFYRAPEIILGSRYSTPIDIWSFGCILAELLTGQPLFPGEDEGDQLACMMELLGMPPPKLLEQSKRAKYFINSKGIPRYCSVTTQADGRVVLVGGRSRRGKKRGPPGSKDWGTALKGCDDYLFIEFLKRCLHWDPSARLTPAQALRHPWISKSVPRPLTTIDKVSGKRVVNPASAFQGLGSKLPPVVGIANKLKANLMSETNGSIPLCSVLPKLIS

[7] = molecular target: Mitogen-activated protein kinase 8 (Homo sapiens, UniProt P45983); assay: Inhibition of recombinant human full length His-tagged JNK1 expressed in baculovirus expression system at 3 uM by Z'-LYTE assay relative to control; in short: as §2
CAL-51 [8] = assay: Antiproliferative activity against human CAL51 cells assessed as reduction in cell viability after 3 days by CellTiter-Glo reagent-based luminescent assay; format: functional; details: CAL-51, 72 h
[9] = molecular target: T2, Dual specificity tyrosine-phosphorylation-regulated kinase 3 (Homo sapiens) (UniProt O43781); assay: Inhibition of recombinant human full length GST-tagged DYRK3 expressed in baculovirus expression system at 3 uM by Z'-LYTE assay relative to control; in short: as §2
T2 sequence (whole entry): T1 sequence (O43781 whole entry)

LRRK2, sequence (Q5S007 whole entry, the tested form may be a part): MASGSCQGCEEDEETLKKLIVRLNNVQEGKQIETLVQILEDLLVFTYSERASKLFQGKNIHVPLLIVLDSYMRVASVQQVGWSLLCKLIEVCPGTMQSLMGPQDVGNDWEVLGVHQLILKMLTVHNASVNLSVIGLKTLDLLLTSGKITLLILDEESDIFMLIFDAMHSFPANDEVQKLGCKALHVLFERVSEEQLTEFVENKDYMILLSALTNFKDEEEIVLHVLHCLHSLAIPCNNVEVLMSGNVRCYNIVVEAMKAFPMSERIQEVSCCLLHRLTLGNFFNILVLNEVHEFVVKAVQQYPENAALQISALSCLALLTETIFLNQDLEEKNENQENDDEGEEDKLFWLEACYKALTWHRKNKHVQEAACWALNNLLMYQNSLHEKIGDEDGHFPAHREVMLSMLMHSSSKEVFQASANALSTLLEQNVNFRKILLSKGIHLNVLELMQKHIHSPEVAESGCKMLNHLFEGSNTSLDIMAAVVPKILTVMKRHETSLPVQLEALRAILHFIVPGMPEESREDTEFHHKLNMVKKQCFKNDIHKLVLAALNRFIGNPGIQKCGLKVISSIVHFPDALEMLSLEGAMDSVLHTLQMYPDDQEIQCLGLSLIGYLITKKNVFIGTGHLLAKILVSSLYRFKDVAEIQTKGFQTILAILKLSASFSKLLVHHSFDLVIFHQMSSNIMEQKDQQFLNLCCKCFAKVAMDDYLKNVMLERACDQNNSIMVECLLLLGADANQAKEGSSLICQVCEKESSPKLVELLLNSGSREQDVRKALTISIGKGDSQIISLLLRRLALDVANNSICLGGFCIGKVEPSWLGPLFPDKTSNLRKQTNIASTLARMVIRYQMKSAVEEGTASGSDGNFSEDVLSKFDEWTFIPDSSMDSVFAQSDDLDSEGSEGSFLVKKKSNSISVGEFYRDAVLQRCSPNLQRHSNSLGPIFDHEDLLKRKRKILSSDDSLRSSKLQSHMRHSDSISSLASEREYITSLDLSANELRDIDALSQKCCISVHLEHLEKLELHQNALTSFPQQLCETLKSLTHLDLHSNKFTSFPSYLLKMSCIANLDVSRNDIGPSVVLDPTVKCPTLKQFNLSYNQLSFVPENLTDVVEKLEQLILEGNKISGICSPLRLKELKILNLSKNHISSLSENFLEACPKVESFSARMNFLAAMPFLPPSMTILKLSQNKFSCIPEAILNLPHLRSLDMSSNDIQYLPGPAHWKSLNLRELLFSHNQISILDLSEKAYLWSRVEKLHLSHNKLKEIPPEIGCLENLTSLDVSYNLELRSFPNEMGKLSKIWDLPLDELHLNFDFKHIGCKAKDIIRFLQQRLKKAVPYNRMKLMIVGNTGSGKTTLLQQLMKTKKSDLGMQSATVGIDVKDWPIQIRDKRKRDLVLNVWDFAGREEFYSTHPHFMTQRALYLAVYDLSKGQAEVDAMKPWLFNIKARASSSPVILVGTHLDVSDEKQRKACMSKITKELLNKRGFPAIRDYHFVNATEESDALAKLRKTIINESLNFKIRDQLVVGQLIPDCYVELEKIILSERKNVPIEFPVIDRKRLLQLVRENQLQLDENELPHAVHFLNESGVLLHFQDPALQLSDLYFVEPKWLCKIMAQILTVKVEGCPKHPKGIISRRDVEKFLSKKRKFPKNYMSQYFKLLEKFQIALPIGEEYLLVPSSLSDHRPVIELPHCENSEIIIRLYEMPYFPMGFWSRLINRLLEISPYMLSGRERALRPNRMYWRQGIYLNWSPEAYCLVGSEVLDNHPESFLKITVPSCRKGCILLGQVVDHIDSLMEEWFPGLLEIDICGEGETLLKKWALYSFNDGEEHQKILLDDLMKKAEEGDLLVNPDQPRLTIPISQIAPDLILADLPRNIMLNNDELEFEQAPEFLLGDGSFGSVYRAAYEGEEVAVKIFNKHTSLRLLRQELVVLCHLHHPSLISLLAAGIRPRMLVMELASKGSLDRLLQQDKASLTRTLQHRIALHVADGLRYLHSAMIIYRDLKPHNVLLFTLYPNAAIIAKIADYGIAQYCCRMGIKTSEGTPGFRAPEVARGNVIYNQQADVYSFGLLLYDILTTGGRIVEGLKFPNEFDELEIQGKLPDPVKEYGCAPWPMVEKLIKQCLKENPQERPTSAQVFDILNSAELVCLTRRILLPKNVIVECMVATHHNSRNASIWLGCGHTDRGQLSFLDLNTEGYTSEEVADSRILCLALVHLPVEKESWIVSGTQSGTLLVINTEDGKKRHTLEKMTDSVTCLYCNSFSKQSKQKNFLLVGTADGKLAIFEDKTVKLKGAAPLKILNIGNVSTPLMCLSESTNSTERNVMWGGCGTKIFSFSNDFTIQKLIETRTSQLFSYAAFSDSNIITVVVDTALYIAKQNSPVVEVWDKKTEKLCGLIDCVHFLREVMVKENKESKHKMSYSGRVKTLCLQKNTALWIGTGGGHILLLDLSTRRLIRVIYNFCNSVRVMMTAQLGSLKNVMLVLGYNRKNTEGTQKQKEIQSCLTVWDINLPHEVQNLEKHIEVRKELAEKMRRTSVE
Mitogen-activated protein kinase 9, sequence (P45984 whole entry): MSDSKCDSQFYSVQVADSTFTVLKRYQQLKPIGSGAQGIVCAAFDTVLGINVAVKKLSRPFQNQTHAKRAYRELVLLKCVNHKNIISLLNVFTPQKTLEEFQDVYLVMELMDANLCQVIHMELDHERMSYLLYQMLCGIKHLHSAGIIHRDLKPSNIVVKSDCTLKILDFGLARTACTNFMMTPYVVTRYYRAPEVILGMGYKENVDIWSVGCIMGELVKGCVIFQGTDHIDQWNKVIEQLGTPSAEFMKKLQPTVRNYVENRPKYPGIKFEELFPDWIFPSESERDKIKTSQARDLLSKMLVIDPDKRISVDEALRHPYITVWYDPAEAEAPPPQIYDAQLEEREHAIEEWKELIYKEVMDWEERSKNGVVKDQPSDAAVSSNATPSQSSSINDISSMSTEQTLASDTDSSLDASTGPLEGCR
Mitogen-activated protein kinase 10, sequence (P53779 whole entry): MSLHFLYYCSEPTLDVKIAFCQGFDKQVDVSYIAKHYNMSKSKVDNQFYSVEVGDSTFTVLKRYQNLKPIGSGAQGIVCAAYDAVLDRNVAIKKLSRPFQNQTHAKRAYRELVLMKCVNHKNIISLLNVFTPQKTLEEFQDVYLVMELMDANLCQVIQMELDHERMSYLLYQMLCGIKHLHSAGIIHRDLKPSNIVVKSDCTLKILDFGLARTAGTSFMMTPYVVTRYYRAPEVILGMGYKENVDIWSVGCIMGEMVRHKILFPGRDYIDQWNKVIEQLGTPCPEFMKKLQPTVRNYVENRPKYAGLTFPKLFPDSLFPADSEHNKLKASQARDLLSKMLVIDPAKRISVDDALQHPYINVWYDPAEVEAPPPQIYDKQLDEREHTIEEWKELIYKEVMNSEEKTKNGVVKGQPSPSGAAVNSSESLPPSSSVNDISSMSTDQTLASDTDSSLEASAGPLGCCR
Mitogen-activated protein kinase 8, sequence (P45983 whole entry): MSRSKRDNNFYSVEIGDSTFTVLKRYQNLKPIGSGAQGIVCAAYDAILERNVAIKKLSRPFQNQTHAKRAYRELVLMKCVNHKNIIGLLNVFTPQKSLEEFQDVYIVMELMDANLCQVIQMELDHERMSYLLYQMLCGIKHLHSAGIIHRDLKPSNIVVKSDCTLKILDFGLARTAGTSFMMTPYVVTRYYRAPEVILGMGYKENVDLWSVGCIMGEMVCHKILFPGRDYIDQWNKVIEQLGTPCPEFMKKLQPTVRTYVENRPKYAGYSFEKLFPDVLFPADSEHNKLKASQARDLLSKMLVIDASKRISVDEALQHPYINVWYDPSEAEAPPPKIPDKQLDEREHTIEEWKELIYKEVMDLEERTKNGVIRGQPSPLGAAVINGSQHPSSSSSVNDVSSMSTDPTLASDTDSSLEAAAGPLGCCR

## C[C@@H](Oc1cc(C(=O)N(C)C)ccc1Nc1nc(O[C@H]2CC[C@@](C)(O)CC2)c2c(Cl)c[nH]c2n1)C(F)(F)F
[1]
  pIC50: 10.23
[2]
  Activity: Non-Toxic
Mus musculus
  inhibition: Active
CAL-51 [3]
  inhibition in vivo at 60 mg/kg: 65%
[4]
  pIC50: 9.97
CAL-51 [5]
  inhibition in vivo at 30 mg/kg: 84%
Homo sapiens
  Ratio IC50: < 100
LRRK2
  inhibition at 1 h, 3 µM: > 80%
[6]
  pIC50: 9.98
[7]
  inhibition: > 80%
CAL-51 [8]
  pIC50: 8.00
[9]
  inhibition: > 80%
